The values that follow come from the array DNA melting data of Ke et al. (doi:10.1101/2024.01.08.574731).

Data set [1] can be described thus: folding enthalpy; higher = less favourable; fluorescence melt of hairpins on a sequencing array, two-state fit. The note with it: sodium 0.088 M. In a few lines: (§1)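 Melting temperature and folding enthalpy were obtained by bootstrapped two-state fitting. Fits used Cy3 fluorescence of library hairpins with annealed Cy3 and quencher oligos on a sequenced MiSeq flow cell, imaged in 50 mM Na-HEPES pH 8.0, 25 mM NaCl in 2.5 °C steps up to 60 °C and normalised to pre-quench Cy3 and control constructs. Four replicates were combined by inverse-variance weighting, and fitted temperatures were raised by 9.35 °C to match UV melts.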

Data set [2] in a line: melting temperature; fluorescence melt of hairpins on a sequencing array, two-state fit, raised by 9.35 °C to match UV melts. The note with it: sodium 0.088 M. In a few lines:
as §1

Consider GTCTGAGGAAACTCAAAC ((.((((....)))).)), for which the folding enthalpy in data set [1] is -11.3 kcal/mol. The Tm in data set [2] came out at 24.5 °C.

GTCTGAGGAAACTCAGAC (((((((....))))))): the folding enthalpy in data set [1] is -45.5 kcal/mol. The Tm in data set [2] turned out to be 63.8 °C.

On to GTCTGCACGAAAGTGGAC (((..(((....)))))), for which, in data set [1], the folding enthalpy was -15 kcal/mol. In addition, in data set [2], the Tm was determined as 34.7 °C.

For the sequence GTCTGCCGAAAGGCGAC (((.(((....)))))), the folding enthalpy in data set [1] was -18.1 kcal/mol. The Tm in data set [2] worked out at 54.9 °C.

Take GTCTGCCGAAAGGCTGAC (((.(((....))).))): in data set [1], the folding enthalpy is -30.5 kcal/mol. For the same sequence, in data set [2], the Tm amounted to 62.1 °C.

Consider GTCTGCGAAAGCACAGAC ((((((....)))..))), for which, in data set [1], the folding enthalpy was -18.6 kcal/mol. In addition, the Tm in data set [2] is 46.3 °C.

Consider GTCTGCGAAAGCAGAGAC ((((((....)))..))), for which, in data set [1], the folding enthalpy is -9.97 kcal/mol. In data set [2], the Tm was found to be 51.4 °C.

Take GTCTGCGAAAGCAGGGAC ((((((....)))..))): the folding enthalpy in data set [1] was -7.79 kcal/mol. Further, the Tm in data set [2] was determined as 42.8 °C.

As for GTCTGCGAAAGCATCGAC ((((((....)))..))), in data set [1], the folding enthalpy was -14.8 kcal/mol. For the same sequence, the Tm in data set [2] turned out to be 33.6 °C.

Consider GTCTGCGAAAGCATGAC ((((((....))).))), for which, in data set [1], the folding enthalpy is -23.5 kcal/mol. Besides, in data set [2], the Tm was found to be 52.7 °C.

As for GTCTGCGAAAGCATGGAC ((((((....)))..))), in data set [1], the folding enthalpy was -15.7 kcal/mol. The Tm in data set [2] was found to be 40.7 °C.

Regarding GTCTGCGCGAAAGCGGAC (((..(((....)))))), the folding enthalpy in data set [1] is -13.3 kcal/mol. In addition, the Tm in data set [2] turned out to be 45.2 °C.

Turning to GTCTGCGGAAACACAGAC (((((.(....).))))), the folding enthalpy in data set [1] is -44.1 kcal/mol. Also, in data set [2], the Tm is 46.7 °C.

Take GTCTGGCCGAAAGGCGAC (((..(((....)))))): in data set [1], the folding enthalpy is -15.7 kcal/mol. Also, in data set [2], the Tm came to 43.9 °C.

For GTCTGGGGAAACCTAGAC ((((.((....)).)))), the folding enthalpy in data set [1] is -29.7 kcal/mol. Besides, the Tm in data set [2] turned out to be 47.6 °C.

In the case of GTCTGGGGAAACCTAGGC (.((.((....)).)).), the folding enthalpy in data set [1] is -19.8 kcal/mol. For the same sequence, the Tm in data set [2] was found to be 34.8 °C.

As to GTCTGTACGAAAGTAGAC (((..(((....)))))), the folding enthalpy in data set [1] was -24.2 kcal/mol. Also, the Tm in data set [2] worked out at 36.4 °C.

For GTCTGTTCGAAAGAAGAC (((..(((....)))))), the folding enthalpy in data set [1] was -23 kcal/mol. The Tm in data set [2] stood at 26.4 °C.

As to GTCTTAACGAAAGTTGAC (((..(((....)))))), the folding enthalpy in data set [1] is -15.8 kcal/mol. Moreover, the Tm in data set [2] was found to be 31.9 °C.

As for GTCTTAGGAAACTAAGGC (.(((((....))))).), the folding enthalpy in data set [1] was -25.9 kcal/mol. Besides, the Tm in data set [2] is 42.9 °C.

Take GTCTTAGGAAACTGAGAC ((((.((....)).)))): the folding enthalpy in data set [1] was -30.7 kcal/mol. Moreover, the Tm in data set [2] amounted to 40.9 °C.

Turning to GTCTTCCGAAAGGACGAC (((.(((....))).))), the folding enthalpy in data set [1] was -40.7 kcal/mol. Besides, the Tm in data set [2] is 48.6 °C.

GTCTTCGAAAGAAAAGAC ((((((....)))..))): the folding enthalpy in data set [1] was -17.9 kcal/mol. Moreover, the Tm in data set [2] was 30.8 °C.

On to GTCTTCGAAAGAAGTGAC ((((((....)))..))), for which the folding enthalpy in data set [1] was -13.3 kcal/mol. Moreover, the Tm in data set [2] turned out to be 34 °C.

On to GTCTTCGGAAACGAAAAC ((.((((....)))).)), for which the folding enthalpy in data set [1] was -15.4 kcal/mol. Further, the Tm in data set [2] is 29.2 °C.

With GTCTTCGGAAACGAGGAC (((.(((....))).))), the folding enthalpy in data set [1] was -39.1 kcal/mol. The Tm in data set [2] worked out at 49.7 °C.

Turning to GTCTTGACGAAAGTCGAC (((..(((....)))))), the folding enthalpy in data set [1] was -11 kcal/mol. For the same sequence, the Tm in data set [2] worked out at 35.5 °C.

In the case of GTCTTGCGAAAGCAGAC (((.(((....)))))), in data set [1], the folding enthalpy was -22.8 kcal/mol. Moreover, the Tm in data set [2] was 52.1 °C.

GTCTTGCGAAAGCATGAC (((.(((....))).))): the folding enthalpy in data set [1] is -37.7 kcal/mol. In addition, the Tm in data set [2] worked out at 56.1 °C.

With GTCTTGGGAAACCAAGGC (.(((((....))))).), the folding enthalpy in data set [1] was -24.4 kcal/mol. Further, in data set [2], the Tm was 51 °C.
